# Experimental data collected from several papers.
# Each line is one published result; the experiments were not run side by side.
# pH: 7.4
Compound,technique,matrix,time,quantity,result
O=C1NC2(CCC2)C(=O)N1c1ccc(F)c(C(F)(F)F)c1,HPLC,,,chromatographic logD,3
CCCCCc1cn([C@H]2[C@H]([C@H](O)[C@H](O)CO)OC(C(=O)O)=C[C@@H]2O)nn1,shake flask,aqueous buffer,2 h,logD,-0.3
CC1(C)NC(=O)N(c2ccc(F)c(C(F)(F)F)c2F)C1=O,HPLC,,,chromatographic logD,2.7
COc1cc(C(=O)c2nc(-c3cccc4[nH]ccc34)c[nH]2)cc(OC)c1OC,,,,logD,3.69
Cc1ccc2[nH]c(=S)n(Cc3cccnc3)c(=O)c2c1,shake flask,aqueous buffer,,logD,2.88
c1cc(-c2ccc3ncnc(Nc4ncco4)c3c2)cc(N2C[C@H]3C[C@@H]2CO3)c1,shake flask,aqueous buffer,,logD,3.5
CCCCCC(=O)N[C@H]1[C@H]([C@H](O)[C@H](O)CO)OC(C(=O)O)=C[C@@H]1O,shake flask,aqueous buffer,2 h,logD,-0.92
O=c1c2cc(Cl)ccc2[nH]c(=S)n1Cc1cccnc1,shake flask,aqueous buffer,,logD,3.16
